Bioassay records from PubChem.
Hits are enriched below; roughly 2.7% of the tested compounds scored in any of these assays.
Phagocyt inh: inhibitors of macrophage phagocytosis, primary screen, imaging, J774A.1 cells, IgG beads | 0.07% of 110,000 active | inhibition, % at 5 µM | J774A.1 macrophage IgG-bead phagocytosis;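 active = inhibition above the mean of the plate negative controls plus 5 SD, cut at about 13% in these data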;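 also: phagocytic index as fraction of beads internalized from green versus red external bead signal; plate controls were DMSO negative control for no effect and cytochalasin-D positive control for full effect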
RAM inhibit: inhibitors of the yeast RAM network, primary screen, dse1pr::URA3 reporter, 5-FOA selection. S. cerevisiae dse1pr::URA3 reporter, 5-FOA growth OD615, 2 d; analog-sensitive cbk1-as2 kinase mutant strain. inhibition, % at 50 µM. 1.8% of 190,000 active. AID 868, 2007;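 active = inhibition above a set limit, 3 SD over mean compound inhibition, cut at about 8.4% in these data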;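 also: 0% = DMSO-only wells with no growth and 100% = 10 µM 1-NA-PP1 full growth; inhibition rescues growth on 5-FOA so higher OD means more RAM inhibition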
Yeast lifespan up: compounds extending yeast replicative lifespan, primary screen, S. cerevisiae, OD615. inhibition of the nicotinamide effect, % at 10 µM. AID 775, 2007. S. cerevisiae growth with nicotinamide; deaD strain in restrictive glucose medium. 0.68% of 130,000 active;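 active = inhibition above a set limit, placed 3 SD over the median of all compounds, cut at about 26% in these data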;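 also: 0% = nicotinamide-treated wells and 100% = cells grown without nicotinamide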
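Assay system: engineered S. cerevisiae DeaD replicative-lifespan strain, galactose-grown log-phase cells; Buffer or medium: CSMM-D glucose medium, restrictive; Probe or stimulus: nicotinamide 1.5 mM; Compound: single dose 10 µM compound, 0.25% DMSO; Schedule: 4 h preincubation then 48 h treatment at 30 °C; Technique: OD615 measurement.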
BB579 growth dn: growth inhibitors of yeast BB579 in restrictive medium, primary screen, yeast lifespan-shortening project, S. cerevisiae. AID 804, 2007. OD615, 48 h. 0.51% of 140,000 active. inhibition, % at 10 µM;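 active = inhibition above a set limit, 3 SD over the mean compound inhibition, cut at about 44% in these data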
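Test system: DeaD yeast strain BB579 / Buffer or medium: restrictive glucose-based CSMM-D medium / Doses: single 10 µM dose / Schedule: 4 h cell preincubation, 48 h compound exposure, 30 °C humidified / Technique: culture absorbance at 615 nm / Controls: amphotericin B positive control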
RAM 5-FOA: 5-FOA growth of efflux-deficient control yeast, dose response, counter-screen for RAM network inhibitor project, S. cerevisiae, OD615. shares compounds with RAM inhibit. S. cerevisiae efflux-deficient reporter strain, 5-FOA growth OD615, 2 days. max inhibition, %. 1,200 tested, under 10 active. AID 1305, 2008; call rule not given here;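 also: plate controls were vehicle for no effect and reference inhibitor for full effect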
* marks the source's active call; other numbers are inactive results; nt = no result shown.

SMILES | Phagocyt inh | RAM inhibit | Yeast lifespan up | BB579 growth dn | RAM 5-FOA
OCCNc1nc(SCc2ccccc2)nc2sc3c(c12)CCC3 | nt | 11* | -28 | -41 | 3
Cc1cc(C(=O)CSc2ccc(Cl)cc2)cc(C)c1OC(=S)N(C)C | 0 | 12* | -4 | -26 | 5
O=C(NCCc1ccccc1)c1c(O)c2cccc3c2n(c1=O)CC3 | -2 | 22* | 3 | -62 | 2
CC(C)(C)c1nnc2cccc(Cl)n12 | nt | 2 | nt | nt | nt
Cc1ccc(-n2c(SCC(=O)N3CCCc4ccccc43)nnc2-c2cccnc2)c(C)c1 | -6 | 12* | 6 | -55 | 1
Cc1ccc(N2C(=O)CC(N3CCc4ccccc43)C2=O)cc1Cl (configuration not stated) | nt | 5 | nt | nt | nt
COc1cc(OC)cc(C(=O)Nn2cc(C(=O)Nc3c(F)cccc3F)c3ccccc3c2=O)c1 | nt | 5 | -1 | -46 | nt
COc1ccccc1N(CC(O)COc1c(C)cc(C)cc1C)S(=O)(=O)c1ccccc1 (configuration not stated) | 1 | 12* | 7 | -31 | 5
N#Cc1c(SCC(N)=O)nsc1SCc1ccccc1Cl | nt | 0 | -13 | -35 | nt
COC(=O)c1ccc(CC(=O)c2nc3ccccc3s2)cc1 | -10 | 2 | -3 | -17 | nt
CCN=C1S/C(=C\c2cc(OCC)c(O)cc2Br)C(=O)N1CC | -5 | 12* | 2 | -43 | 3
CCOC(=O)CSc1nc(-c2ccccc2)nc2c1oc1ccccc12 | 4 | 8 | -12 | -48 | nt
O=C(O)c1ccc(N=NN2CCCCCC2)cc1 | -4 | 0 | -7 | 12 | nt
COc1cccc(NC(=S)NCCC(c2ccccc2)c2ccccc2)c1 | 0 | 12* | -14 | 24 | 4
CCOC(=O)N1CCN(c2nc(-c3cccc(OC)c3)cc(C(F)(F)F)n2)CC1 | -2 | 12* | -10 | -25 | 2
O=C1OC(Nc2cc(Br)cc3cccnc23)c2ccccc21 (configuration not stated) | -6 | 3 | -7 | -24 | nt
Cc1cc2nc(N=C(N)N)nc(C)c2cc1C | nt | -1 | nt | nt | nt
C=C(C)C1CC=C(C)/C(=N\NC(=S)Nc2ccc(C)cc2)C1 (configuration not stated) | -3 | 17* | 2 | 4 | 2
O=c1[nH]c2ccc(S(=O)(=O)N3CCCCC3)cc2[nH]c1=O | nt | 3 | nt | -32 | nt
CCCOc1ccc(N2C(=O)CC(N(CCc3ccc(OC)cc3)C(=O)c3cccc(F)c3)C2=O)cc1 (configuration not stated) | -1 | 5 | -1 | -19 | nt
COc1ccccc1S(=O)(=O)Cc1ccc(C(=O)NC(C)c2ccc3c(c2)OCCO3)o1 (configuration not stated) | -1 | 0 | -16 | -66 | nt
O=C(CCCSc1ccccc1)Nc1nc(-c2ccco2)c(-c2ccco2)s1 | -5 | 13* | 7 | -46 | 3
CCOC(=O)c1cnn(-c2ccccc2)c1-n1cccc1C(=O)C(=O)Nc1ccccc1C(F)(F)F | nt | 14* | -4 | -28 | 3
Cc1cc(S(=O)(=O)N(Cc2cccs2)Cc2ccccc2F)ccc1-n1cnnn1 | -6 | 13* | 15 | -42 | 2
CCN(CC)C(=O)CSc1nc(N)c(C#N)c(-c2cccs2)c1C#N | nt | 1 | nt | -37 | nt
SMILES | Phagocyt inh | RAM inhibit | Yeast lifespan up | BB579 growth dn | RAM 5-FOA
C1CCC(C23CC4CC(CC(C4)C2)C3)NC1 (configuration not stated) | nt | 0 | nt | -41 | nt
Cc1cc(Br)ccc1OCC(=O)N1CCCCCC1 | 1 | 21* | -6 | -7 | 1
Cc1ccc(C)n1-c1ccc(C(=O)NN)cc1 | -3 | 2 | -2 | -14 | nt
CCOc1ccc2nc(SCCNS(=O)(=O)c3ccccc3)sc2c1 | -8 | 12* | 4 | -42 | 2
CCN(CC)CCN(C(=O)Cn1nnc(-c2ccc(C)o2)n1)C(C(=O)NC(C)(C)C)c1cccs1 (configuration not stated) | nt | 3 | nt | nt | nt
CNC(=S)NNC(=O)c1sc2cc(C(F)(F)F)cnc2c1-c1cccnc1 | nt | 0 | nt | nt | nt
CCCNNC(=O)C(O)(c1ccccc1)c1ccccc1 | -6 | 2 | -5 | -20 | nt
Cc1c([N+](=O)[O-])nnn1-c1cc(Cl)cc(Cl)c1 | nt | 2 | nt | nt | nt
CCCOc1ccc(N2C(=O)CC(N(CCc3ccccc3)C(=O)c3ccccc3)C2=O)cc1 (configuration not stated) | nt | 12* | nt | nt | 1
O=C(Nc1ccccc1)C1=C[C@H](C2CCCCC2)C[C@H](OCc2ccc(CO)cc2)O1 | nt | 14* | nt | nt | 5
CC(/C=N/Nc1nc(C)cc(C)n1)=C\c1ccc(C(C)C)cc1 | -1 | 4 | -6 | -46 | nt
CC(C)CCOc1ncnc2c1sc1nc3c(cc12)CSC(C)(C)C3 | nt | 13* | nt | -4 | 3
COc1ccc(-c2c3c(=O)n(C)c(=O)n(C)c3cn2C2CCCCC2)cc1 | -2 | 1 | -1 | -34 | nt
CC(=O)NCCn1c(SCc2cccc([N+](=O)[O-])c2)nc2ccccc2c1=O | nt | 12* | nt | nt | 3
CC(=O)Nc1ccc(C(=O)NCC(=O)OCc2c(F)cccc2Cl)cc1 | nt | 0 | nt | nt | nt
c1cnn(-c2cncc(-n3cccn3)n2)c1 | nt | 0 | nt | nt | nt
Cc1ccc2[nH]c(=O)cc(C(=O)OCC(=O)c3ccccc3)c2c1 | 1 | 15* | -3 | -22 | 1
C=C(C)CNC(=S)Nc1nc2c(cc1C(=O)OCC)CCCC2 | nt | 12* | 6 | -47 | 3
COCCNC(=S)N(CCc1c(C)[nH]c2ccc(F)cc12)Cc1cccs1 | nt | 12* | nt | nt | 1
COc1cc(CC(NC(C)=O)C(=O)NC2CCN(c3c(Cc4ccccc4)c(C)nc4ncnn34)CC2)cc(OC)c1 (configuration not stated) | nt | 14* | 10 | -32 | 3
Cc1[nH]n(-c2ccccc2)c(=O)c1N=Nc1cccc(S(=O)(=O)N2CCOCC2)c1 | -6 | 4 | 5 | -17 | nt
CCOC(=O)N1CCC(N(CCN(C)C)C(=S)Nc2cccc(SC)c2)CC1 | nt | 33* | nt | nt | 1
COc1cccc(C(C2=C(O)CC(C)(C)CC2=O)C2C(=O)CC(C)(C)CC2=O)c1 (configuration not stated) | -4 | 0 | 22 | -32 | nt
COc1ccc(CC(=O)Nc2cccc(S(=O)(=O)N3CCCCCC3)c2)cc1OC | -9 | 12* | 2 | -31 | 3
COc1ccc(NC(=O)c2cccc(-n3c(C)ccc3C)c2)c(OC)c1 | -6 | -2 | -4 | 15 | nt
Cc1ccccc1NC(=O)CSc1nnc(-c2ccccc2)n1-c1ccccc1 | nt | 2 | -4 | -51 | nt
O=C(Nc1ccccc1)C1=C[C@@H](C2CCCCC2)C[C@@H](OCc2ccc(CO)cc2)O1 | nt | 12* | nt | nt | 5
CC(C)(C)n1nnnc1C(c1cccs1)N(Cc1cccnc1)Cc1ccco1 (configuration not stated) | -1 | 0 | -1 | -83 | nt
Cc1ccccc1S(=O)(=O)c1c(C)cc(-c2ccccc2)[nH]c1=O | nt | 5 | -6 | -53 | nt
COc1ccc(CC(=O)n2nc(-c3ccc(Cl)cc3)nc2NCc2ccco2)cc1 | 2 | 14* | -6 | -1 | 4
